Test results published in ChEMBL document CHEMBL4414574, “Structure-Based Discovery and Development of a Series of Potent and Selective Bromodomain and Extra-Terminal Protein Inhibitors” (J Med Chem, 2019).
Calls of active or inactive are those of the source. No cut-off for these calls is given here.

Assays:
Cytochrome P450 2C19 = Cytochrome P450 2C19 (Homo sapiens, UniProt P33261); test: Time-dependent inhibition of CYP2C19 in human liver microsomes at 10 uM using mephenytoin as substrate preincubated up to 30 mins followed by NADPH generating system addition and measured after 10 mins; assay type: ADME
Chain of Cytochrome P450 2C19 (P33261 whole entry): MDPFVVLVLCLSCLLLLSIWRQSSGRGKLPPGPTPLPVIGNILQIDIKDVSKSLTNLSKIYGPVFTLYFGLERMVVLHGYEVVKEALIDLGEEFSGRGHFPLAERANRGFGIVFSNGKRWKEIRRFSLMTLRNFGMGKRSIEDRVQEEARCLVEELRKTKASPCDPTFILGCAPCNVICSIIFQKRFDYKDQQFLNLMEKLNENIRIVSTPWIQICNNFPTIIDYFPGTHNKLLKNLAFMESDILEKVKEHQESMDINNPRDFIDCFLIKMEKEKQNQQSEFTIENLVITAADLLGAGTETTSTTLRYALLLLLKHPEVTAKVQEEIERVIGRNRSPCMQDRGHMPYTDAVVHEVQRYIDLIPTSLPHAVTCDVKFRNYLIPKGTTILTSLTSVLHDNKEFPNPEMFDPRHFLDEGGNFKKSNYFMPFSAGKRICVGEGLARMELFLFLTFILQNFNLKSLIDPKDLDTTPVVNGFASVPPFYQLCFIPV
In short: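 Human liver microsomes 0.2 mg/mL, 100 mM phosphate pH 7.4, 10 μM test compound, preincubated 0, 5, 10 and 30 min at 37 °C; then NADPH plus probe cocktail (5 μM midazolam, 50 μM testosterone, 5 μM dextromethorphan, 10 μM diclofenac, 50 μM phenacetin, 50 μM S-(+)-mephenytoin) added; 10 min reaction; kobs in units of 10^-4/min.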

[1] = target: T1, Bromodomain-containing protein 4 (Homo sapiens, UniProt O60885); test: Displacement of 5-FITC labelled (+)-JQ1 from His6-tagged human BRD4 bromodomain 1 expressed in Escherichia coli BL21(DE3) )-codon plus-RIL cells incubated for 4 hrs in dark condition by fluorescence anisotropy binding assay
[2] = target: T1, Bromodomain-containing protein 4; test: Inhibition of BRD4 in human MV4-11 cells assessed as reduction in BCL2 phosphorylation at ser70 residues after 24 hrs by Western blot analysis; assay type: cell-based
In short: (§1)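 MV4-11 cells exposed to graded doses for 24 h; lysates immunoblotted for phospho-BCL2, with GAPDH as loading control.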

NCI-H522 = test: Antiproliferative activity against human NCI-H522 cells after 72 hrs by CCK8 or SRB assay; assay type: functional, cell-based
BT-549 = test: Antiproliferative activity against human BT549 cells after 72 hrs by CCK8 or SRB assay; assay type: functional, cell-based
MV4-11 [3] = test: Induction of apoptosis in human MV4-11 cells assessed as reduction in c-IAP2 level after 24 hrs by Western blot analysis; assay type: functional, cell-based
[4] = target: Bromodomain-containing protein 7 (Homo sapiens) (UniProt Q9NPI1); test: Binding affinity to human partial length BRD7 (L125 to R254 residues) expressed in […] assessed as residual binding level at 1 uM measured after 1 hr by quantitative PCR based BROMOscan assay relative to control
Chain of Bromodomain-containing protein 7 (Homo sapiens) (Q9NPI1 whole entry, the tested form may be a part): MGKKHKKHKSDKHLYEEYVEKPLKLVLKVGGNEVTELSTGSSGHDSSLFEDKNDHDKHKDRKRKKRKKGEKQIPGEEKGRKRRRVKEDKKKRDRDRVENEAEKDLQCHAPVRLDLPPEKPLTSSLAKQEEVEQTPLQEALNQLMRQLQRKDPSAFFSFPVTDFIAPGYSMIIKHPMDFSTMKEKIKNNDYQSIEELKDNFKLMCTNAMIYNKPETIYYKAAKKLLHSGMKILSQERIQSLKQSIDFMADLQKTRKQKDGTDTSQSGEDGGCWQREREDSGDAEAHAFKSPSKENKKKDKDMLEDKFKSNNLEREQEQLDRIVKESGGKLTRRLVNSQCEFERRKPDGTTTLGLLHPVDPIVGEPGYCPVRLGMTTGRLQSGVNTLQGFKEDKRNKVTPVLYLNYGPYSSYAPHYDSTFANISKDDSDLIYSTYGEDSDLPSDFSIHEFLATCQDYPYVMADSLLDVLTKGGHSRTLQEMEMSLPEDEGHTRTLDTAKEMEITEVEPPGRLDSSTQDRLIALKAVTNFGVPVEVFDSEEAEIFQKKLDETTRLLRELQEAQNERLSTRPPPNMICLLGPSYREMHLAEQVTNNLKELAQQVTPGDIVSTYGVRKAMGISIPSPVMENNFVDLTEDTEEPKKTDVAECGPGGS
In short: (§2)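 A BROMOScan competition-binding panel of 32 bromodomains was run at a single 1 μM compound concentration. Results are primary-screen 'Percent Control', where lower values indicate stronger binding.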

[5] = Bioavailability in rat at 3 mg/kg, iv; assay type: ADME, organism-based; details: in vivo
HT-29 = test: Antiproliferative activity against human HT-29 cells after 72 hrs by CCK8 or SRB assay; assay type: functional, cell-based
MV4-11 [6] = test: Induction of apoptosis in human MV4-11 cells assessed as reduction in XIAP level after 24 hrs by Western blot analysis; assay type: functional, cell-based
[7] = Tmax in ICR mouse plasma at 50 mg/kg, po administered via gavage measured after 0.25 to 24 hrs by UPLC/MS analysis; assay type: ADME, organism-based
In short: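 Male ICR mice dosed orally at 50 mg/kg in 1% DMSO/0.5% HPMC; drug measured in plasma and brain.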

MV4-11 [8] = test: Antitumor activity against human MV4-11 cells xenografted in Balb/c nude mouse assessed as tumor growth inhibition at 50 mg/kg, po administered once daily and measured twice a week by caliper method relative to control; assay type: functional; details: MV4-11, po, read-out: TGI
[9] = target: T1, Bromodomain-containing protein 4; test: Inhibition of BRD4 in human MV4-11 cells assessed as reduction in BCL2 phosphorylation at Thr56 residues after 24 hrs by Western blot analysis; assay type: cell-based; in short: as §1
MV4-11 [10] = test: Induction of apoptosis in human MV4-11 cells assessed as increase in cleaved caspase-7 level after 24 hrs by Western blot analysis; assay type: functional, cell-based
In short: (§3)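 MV4-11 cells exposed to compound at the indicated doses for 24 h; lysates probed by Western blotting for the target protein, with GAPDH as loading control.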

[11] = target: T1, Bromodomain-containing protein 4; test: Binding affinity to human partial length BRD4 bromodomain 1 long isoform (N44 to E168 residues) expressed in Escherichia coli BL21 cells assessed as residual binding level at 1 uM measured after 1 hr by quantitative PCR based BROMOscan assay relative to control; in short: as §2
[12] = AUC (0 to t) in rat brain at 50 mg/kg, po; assay type: ADME, organism-based
In short: (§4)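 Compound was given orally or intravenously in 1% DMSO/0.5% HPMC vehicle. Concentrations in plasma, or in brain where stated, gave Tmax, Cmax, T1/2, AUC0-t and AUC0-inf.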

MV4-11 [13] = test: Induction of apoptosis in human MV4-11 cells assessed as increase in cleaved caspase-9 level after 24 hrs by Western blot analysis; assay type: functional, cell-based
In short: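 MV4-11 cells exposed to test agent at the indicated doses for 24 h. Lysates immunoblotted for full-length and cleaved caspase-3, -7, -8 and -9, with GAPDH as the loading reference.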

MV4-11 [14] = test: Antitumor activity against human MV4-11 cells xenografted in Balb/c nude mouse assessed as tumor growth inhibition at 25 mg/kg, po administered once daily and measured twice a week by caliper method relative to control; assay type: functional; details: MV4-11, po, read-out: TGI
MV4-11 [15] = test: Induction of apoptosis in human MV4-11 cells assessed as reduction in BID level after 24 hrs by Western blot analysis; assay type: functional, cell-based; in short: as §3
MV4-11 [16] = test: Induction of apoptosis in human MV4-11 cells assessed as induction of PARP cleavage at 10 to 1000 nM after 24 hrs by Western blot analysis; assay type: functional, cell-based; in short: as §3
MV4-11 [17] = test: Induction of apoptosis in human MV4-11 cells assessed as reduction in c-IAP1 level after 24 hrs by Western blot analysis; assay type: functional, cell-based
[18] = Half life in dog plasma at 1 mg/kg, iv; assay type: ADME, organism-based, Canis lupus familiaris
[19] = Cmax in ICR mouse plasma at 50 mg/kg, po administered via gavage measured after 0.25 to 24 hrs by UPLC/MS analysis; assay type: ADME, organism-based; design: dose 50 mg/kg, route oral
In short: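 Male ICR mice dosed orally in 1% DMSO/0.5% HPMC vehicle; plasma or brain drug levels used to derive Tmax, Cmax, AUC0-t, AUC0-inf and T1/2.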

[20] = target: Insulin-like growth factor 1 receptor (Homo sapiens) (UniProt P08069); test: Inhibition of IGF1R (unknown origin) at 10 uM using poly (Glu, Tyr) 4:1 as substrate after 60 mins by ELISA
Chain of Insulin-like growth factor 1 receptor (Homo sapiens) (P08069 31-736 limits assumed): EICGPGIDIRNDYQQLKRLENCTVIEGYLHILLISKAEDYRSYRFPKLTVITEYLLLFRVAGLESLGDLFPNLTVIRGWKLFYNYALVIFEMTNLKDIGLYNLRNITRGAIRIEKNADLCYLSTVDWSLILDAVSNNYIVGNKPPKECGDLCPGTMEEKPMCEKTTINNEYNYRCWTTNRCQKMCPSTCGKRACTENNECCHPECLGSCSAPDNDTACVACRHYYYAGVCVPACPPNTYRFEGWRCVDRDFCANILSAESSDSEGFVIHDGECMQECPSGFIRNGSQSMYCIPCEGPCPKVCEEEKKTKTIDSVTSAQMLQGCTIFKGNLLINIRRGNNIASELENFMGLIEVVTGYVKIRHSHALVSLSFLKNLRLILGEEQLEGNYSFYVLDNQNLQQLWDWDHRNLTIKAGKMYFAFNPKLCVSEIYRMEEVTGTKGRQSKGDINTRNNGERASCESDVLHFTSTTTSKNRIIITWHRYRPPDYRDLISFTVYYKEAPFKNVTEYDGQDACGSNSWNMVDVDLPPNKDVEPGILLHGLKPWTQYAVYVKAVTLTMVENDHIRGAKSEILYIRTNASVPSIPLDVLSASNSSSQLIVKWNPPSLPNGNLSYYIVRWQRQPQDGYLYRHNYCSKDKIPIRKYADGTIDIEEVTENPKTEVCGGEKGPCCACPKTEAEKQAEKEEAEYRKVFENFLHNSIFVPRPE
Chain of Insulin-like growth factor 1 receptor (Homo sapiens) (P08069 741-1367 limits assumed): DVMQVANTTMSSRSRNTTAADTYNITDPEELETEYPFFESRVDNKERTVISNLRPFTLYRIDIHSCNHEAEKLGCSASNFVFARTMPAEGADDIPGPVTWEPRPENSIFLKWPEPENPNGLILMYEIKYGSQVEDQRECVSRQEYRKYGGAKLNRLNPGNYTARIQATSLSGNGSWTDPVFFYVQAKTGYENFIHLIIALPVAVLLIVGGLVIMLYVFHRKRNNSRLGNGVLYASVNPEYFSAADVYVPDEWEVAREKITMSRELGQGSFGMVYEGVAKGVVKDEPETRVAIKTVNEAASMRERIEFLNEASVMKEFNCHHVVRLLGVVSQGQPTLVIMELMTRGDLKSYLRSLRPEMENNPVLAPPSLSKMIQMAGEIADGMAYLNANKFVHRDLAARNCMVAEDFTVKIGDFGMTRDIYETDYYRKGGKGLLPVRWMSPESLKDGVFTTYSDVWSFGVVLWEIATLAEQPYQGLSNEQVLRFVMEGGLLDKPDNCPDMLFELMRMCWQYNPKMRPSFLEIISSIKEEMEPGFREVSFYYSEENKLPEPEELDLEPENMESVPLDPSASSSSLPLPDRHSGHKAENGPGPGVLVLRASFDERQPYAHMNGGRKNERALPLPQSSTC

MV4-11 [21] = test: Induction of apoptosis in human MV4-11 cells assessed as reduction in BCL-2 level after 24 hrs by Western blot analysis; assay type: functional, cell-based; in short: as §3
[22] = target: Chromatin remodeling regulator CECR2 (Homo sapiens) (UniProt Q9BXF3); test: Binding affinity to human partial length CECR2 (P423 to D543 residues) expressed in Escherichia coli BL21 cells assessed as residual binding level at 1 uM measured after 1 hr by quantitative PCR based BROMOscan assay relative to control; in short: as §2
Chain of Chromatin remodeling regulator CECR2 (Homo sapiens) (Q9BXF3 whole entry, looked up, the tested form may be a part): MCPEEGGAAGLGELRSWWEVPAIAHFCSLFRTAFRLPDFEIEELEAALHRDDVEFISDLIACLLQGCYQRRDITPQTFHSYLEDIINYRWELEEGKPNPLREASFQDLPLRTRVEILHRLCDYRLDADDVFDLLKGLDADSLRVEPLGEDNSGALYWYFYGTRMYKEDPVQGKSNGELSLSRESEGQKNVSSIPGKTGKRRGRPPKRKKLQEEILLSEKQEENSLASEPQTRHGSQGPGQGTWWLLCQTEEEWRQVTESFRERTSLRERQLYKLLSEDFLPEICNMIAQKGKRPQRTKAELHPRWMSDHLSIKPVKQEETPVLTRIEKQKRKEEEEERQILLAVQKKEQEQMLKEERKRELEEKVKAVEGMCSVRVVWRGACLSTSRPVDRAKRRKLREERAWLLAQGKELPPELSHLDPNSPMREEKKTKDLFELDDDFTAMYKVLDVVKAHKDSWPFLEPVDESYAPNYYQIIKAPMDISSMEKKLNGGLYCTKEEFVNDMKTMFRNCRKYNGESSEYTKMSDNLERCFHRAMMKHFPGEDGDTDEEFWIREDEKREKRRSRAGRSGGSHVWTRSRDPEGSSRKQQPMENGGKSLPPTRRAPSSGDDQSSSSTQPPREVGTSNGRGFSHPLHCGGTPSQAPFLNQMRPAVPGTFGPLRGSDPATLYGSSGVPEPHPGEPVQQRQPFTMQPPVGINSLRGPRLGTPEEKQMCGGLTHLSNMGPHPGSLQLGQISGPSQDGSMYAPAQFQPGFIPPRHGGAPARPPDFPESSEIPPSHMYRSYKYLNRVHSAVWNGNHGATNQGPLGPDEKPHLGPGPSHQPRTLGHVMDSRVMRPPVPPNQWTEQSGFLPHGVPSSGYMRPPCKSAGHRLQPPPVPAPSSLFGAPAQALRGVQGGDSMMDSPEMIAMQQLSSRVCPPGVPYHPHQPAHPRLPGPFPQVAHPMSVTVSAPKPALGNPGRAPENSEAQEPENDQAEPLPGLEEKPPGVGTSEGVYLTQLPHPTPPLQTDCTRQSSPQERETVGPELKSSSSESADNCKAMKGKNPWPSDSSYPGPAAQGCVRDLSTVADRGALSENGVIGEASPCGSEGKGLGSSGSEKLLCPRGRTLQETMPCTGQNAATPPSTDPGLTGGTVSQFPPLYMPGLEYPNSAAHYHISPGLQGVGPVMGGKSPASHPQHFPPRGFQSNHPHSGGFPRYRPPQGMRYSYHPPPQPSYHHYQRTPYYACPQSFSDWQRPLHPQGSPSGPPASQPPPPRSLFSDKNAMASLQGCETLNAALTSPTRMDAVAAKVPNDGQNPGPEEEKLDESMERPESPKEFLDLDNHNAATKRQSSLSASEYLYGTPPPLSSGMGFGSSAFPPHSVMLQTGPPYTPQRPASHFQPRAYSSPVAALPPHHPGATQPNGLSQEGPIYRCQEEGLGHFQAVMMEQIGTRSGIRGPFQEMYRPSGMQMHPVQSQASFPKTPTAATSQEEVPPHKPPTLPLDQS

[23] = Half life in rat plasma at 50 mg/kg, po; assay type: ADME, organism-based
SK-OV-3 = test: Antiproliferative activity against human SKOV3 cells after 72 hrs by CCK8 or SRB assay; assay type: functional, cell-based
[24] = Clearance in rat liver microsomes; assay type: ADME, Microsome; details: read-out: CLH
[25] = AUC (0 to t) in rat plasma at 50 mg/kg, po; assay type: ADME, organism-based; in short: as §4
[26] = Cmax in rat plasma at 10 mg/kg, po; assay type: ADME, organism-based; design: dose 10 mg/kg, route oral
[27] = AUC (0 to t) in dog plasma at 3 mg/kg, po; assay type: ADME, organism-based, Canis lupus familiaris; in short: as §4

Cc1ccc(-n2nc(C(=O)N3C[C@@H](C)N[C@@H](C)C3)nc2-c2ccc3c(c2)N(C2CCCC2)[C@H](C)C(=O)N3C)cc1
TDI (Cytochrome P450 2C19): Not Active
IC50 [1]: 5.3 nM
inhibition [2]: Dose-dependent effect
Activity (NCI-H522): Active
Activity (BT-549): Active
Activity (MV4-11 [3]): Dose-dependent effect
Activity [4]: 70 to 100%
bioavailability [5]: 18.2%
Activity (HT-29): Active
Activity (MV4-11 [6]): Dose-dependent effect
Tmax [7]: 1 h
inhibition in vivo at 50 mg/kg (MV4-11 [8]): 95.6%
inhibition [9]: Dose-dependent effect
Activity (MV4-11 [10]): Dose-dependent effect
Activity [11]: < 5%
AUC(0-t) [12]: 331 ng·h/mL
Activity (MV4-11 [13]): Dose-dependent effect
inhibition in vivo at 25 mg/kg (MV4-11 [14]): 89.7%
Activity (MV4-11 [15]): Dose-dependent effect
Activity (MV4-11 [16]): Active
Activity (MV4-11 [17]): Dose-dependent effect
half-life [18]: 9.4 h
Cmax [19]: 4020 ng/mL
inhibition [20]: Active
Activity (MV4-11 [21]): Dose-dependent effect
Activity [22]: 70 to 100%
half-life [23]: 6.3 h
Activity (SK-OV-3): Active
microsomal CLint [24]: 28 µL/min/mg
AUC(0-t) [25]: 3820 ng·h/mL
Cmax [26]: 182 ng/mL
AUC(0-t) [27]: 747 ng·h/mL
